Assay outcomes as filed in PubChem BioAssay.
S1P4 antagonist: human S1P4 receptor antagonism | O95977 | S1P4-expressing cells, antagonist mode, reporter read-out | inhibition, % at 4.98 µM | hit rate 0.26% among 220,000 | AID 1510; in the data active = inhibition above about 29%;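 note: 0% = wells stimulated with agonist and 100% = vehicle wells without agonist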
S1P3 antag: blocks the human S1P3 receptor. AID 485. hit rate 0.27% among 170,000. CHO S1P3 NFAT-BLA reporter, FRET fluorescence, antagonist mode. inhibition, % at 4.98 µM;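 active = inhibition above the plate cutoff, the mean inhibition of test wells on that plate plus 3 SD, cut at about 28% in these data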;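 note: cells challenged with S1P at its EC80 of 0.8 µM; blue over green emission ratio from cleaved BLA substrate after 4 h stimulation; 0% = S1P-stimulated wells and 100% = unstimulated DMSO-only wells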
TbHK1 inh: blocks Trypanosoma brucei hexokinase 1 activity; inhibition, % at 10 µM; hit rate 0.11% among 220,000; recombinant TbHK1, G6PDH-coupled NADH A340;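 active = inhibition of 50% or more in the single-dose primary screen; inactive = inhibition below 50%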
Biofilm kill mix: mixture kills Candida albicans biofilm cells; inhibition, % at 7.6 µM; C. albicans biofilm persisters + clotrimazole, fluorescence viability; primary screen in compound mixtures of four per well; hit rate 0.02% among 120,000; AID 1242;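 active = inhibition above 30.3% in the primary screen of four-compound pools, then above 30% when the compound was retested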;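 note: compounds exposed to preformed 24 h biofilms for 48 h; 0% = untreated biofilm control and 100% = clotrimazole plus chlorhexidine kill blank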
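Assay system: C. albicans biofilms / Medium: RPMI/MOPS medium, pH 7.0 / Schedule: biofilm formation 24 h, compound exposure 48 h, 37 °C / Measured by: Alamar Blue fluorescence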
Dynein transport: blocks dynein driven cargo transport along microtubules | AID 1381 | 3617.4 mouse cells, GR-EGFP nuclear translocation imaging; test concentration mostly 20 µM; stimulated with dexamethasone, 1 µM; hits give low values | hit rate 0.47% among 220,000 | z-score, hits read low;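 active = plate z-score of nuclear minus cytoplasmic receptor signal below a set negative limit, without overly bright fluorescence or cell loss, cut at about -3.5 in these data, passing the limit was not always enough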;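 note: z-score of nuclear minus cytoplasmic ring GR-EGFP intensity difference per well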
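Also added: dexamethasone, 1.0 µM final. Medium: tet-free, stripped-serum medium. Detection: fixed, Hoechst-stained cells imaged at 10x for EGFP. Read-out: nuclear-to-cytoplasmic GR-EGFP distribution per well. Times: induction 48 h, compound 1 h, agonist 30 min.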
S1P4 agonist: activates the human S1P4 receptor; O95977; S1P4-expressing cell line, agonist reporter assay; activation, % at 4.98 µM; hit rate 0.35% among 220,000; in the data active = activation above about 11%;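 note: 0% = DMSO vehicle and 100% = reference agonist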
S1P4 agonist cf: confirmation of human S1P4 receptor agonists. shares compounds with S1P4 agonist. S1P4 agonist cell-based reporter assay. activation, % at 4.98 µM. hit rate 7% among 740. AID 1523; in the data active = activation above about 12%;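 note: 0% = vehicle and 100% = full reference agonist response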
S1P1 agonist: human S1P1 agonism as S1P4 agonist counter-screen; shares compounds with S1P4 agonist; S1P1 agonist cell-based assay, activation; activation, % at 4.98 µM; hit rate 4% among 740; in the data active = activation above about 21%;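 note: 0% = vehicle wells and 100% = reference agonist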
Target sequence (P21453 whole entry, looked up): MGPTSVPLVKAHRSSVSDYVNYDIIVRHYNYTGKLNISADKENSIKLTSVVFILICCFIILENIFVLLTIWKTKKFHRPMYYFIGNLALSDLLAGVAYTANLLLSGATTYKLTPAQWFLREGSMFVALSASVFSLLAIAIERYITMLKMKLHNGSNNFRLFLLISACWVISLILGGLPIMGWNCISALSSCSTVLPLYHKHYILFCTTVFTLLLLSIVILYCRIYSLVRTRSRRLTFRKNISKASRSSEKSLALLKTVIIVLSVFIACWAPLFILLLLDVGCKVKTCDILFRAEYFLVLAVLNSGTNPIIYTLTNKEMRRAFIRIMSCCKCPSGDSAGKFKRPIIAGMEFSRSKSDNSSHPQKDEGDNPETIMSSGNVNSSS
* hit, by the source's call. An excerpt weighted towards active compounds, which were near 1.3% of everything screened.

What do the screens show for `Clc1ccc(-c2nn3c(Cn4cnc5ccccc54)nnc3s2)c(Cl)c1`?
S1P3 antag: -7

Results for CCN(CC)c1ccc(CN2CCC(C(=O)NCc3ccc(C)cc3)CC2)cc1 ?
S1P4 antagonist: -3; S1P3 antag: -20; TbHK1 inh: 20; Biofilm kill mix: 12; Dynein transport: 0.001; S1P4 agonist: -1

What do the screens show for `Cc1ccc(OCCCCN2CCCC(C)C2)c([N+](=O)[O-])c1` (stereo not given)?
S1P4 antagonist: -11; S1P3 antag: -6; TbHK1 inh: 0; Biofilm kill mix: 13; Dynein transport: 1.2; S1P4 agonist: 1

What do the screens show for `CCOC(=O)N1CCN(C(=O)CSc2ccc3nnc(CCNC(=O)c4ccc(OC)cc4)n3n2)CC1`?
S1P4 antagonist: -1; S1P3 antag: 3; TbHK1 inh: 7; Biofilm kill mix: 16; Dynein transport: 0.62; S1P4 agonist: 0

How did N#Cc1c(N)nc2c(c1-c1ccncc1)CCCCC2 do in these assays?
S1P4 antagonist: -14; S1P3 antag: -6; TbHK1 inh: -10; Biofilm kill mix: 8; Dynein transport: -0.49; S1P4 agonist: 135*; S1P4 agonist cf: -1; S1P1 agonist: 5

How did COc1ccc(C(=O)N2CCN(C(=O)Cc3ccccc3)CC2)cc1 do in these assays?
S1P4 antagonist: -10; S1P3 antag: -4; TbHK1 inh: 6; Biofilm kill mix: 14; Dynein transport: 0.53; S1P4 agonist: -1

How did CCC1C(=NO)C(CC)C(c2ccccc2)NC1c1ccccc1 (stereo not given) do in these assays?
S1P4 antagonist: 4; S1P3 antag: 20; TbHK1 inh: 11; Biofilm kill mix: 6; Dynein transport: 1.3; S1P4 agonist: -1

How did C=CCn1c(=O)c(C(=O)Nc2nnc(C)s2)c(O)c2ccccc21 do in these assays?
S1P3 antag: -12

What do the screens show for `Nc1nc(N2CCOCC2)nc2ccccc12`?
S1P4 antagonist: 0; S1P3 antag: -32; TbHK1 inh: 0; Dynein transport: 2.9; S1P4 agonist: 22*; S1P4 agonist cf: -1; S1P1 agonist: -7

How did COc1ccc(/C(C)=N/NC(=O)CNC(=O)c2cccs2)cc1OC do in these assays?
S1P4 antagonist: 4; S1P3 antag: -26; TbHK1 inh: -3; Biofilm kill mix: 1; Dynein transport: 0.24; S1P4 agonist: 30*; S1P4 agonist cf: -2; S1P1 agonist: 4

What do the screens show for `CCN1CCC(CNCc2cn(-c3ccc(OC)cc3)nc2-c2ccccc2Cl)C1` (stereo not given)?
S1P4 antagonist: 9; S1P3 antag: 9; TbHK1 inh: -6; Biofilm kill mix: 7; Dynein transport: -0.36; S1P4 agonist: 0

What do the screens show for `COc1ccc(OC)c(C(=O)c2coc3ccc(OC(C)=O)cc23)c1`?
S1P4 antagonist: -2; S1P3 antag: -4; TbHK1 inh: -4; Biofilm kill mix: 12; Dynein transport: 0.23; S1P4 agonist: 0

How did COc1ccc(OC)c(NS(=O)(=O)c2ccc(Cl)nc2)c1 do in these assays?
S1P4 antagonist: -11; S1P3 antag: -6; TbHK1 inh: -2; Biofilm kill mix: 5; Dynein transport: -0.22; S1P4 agonist: 0

How did CC(=O)Nc1ccc(S(=O)(=O)N2CCC(=O)Nc3ccccc32)cc1 do in these assays?
S1P4 antagonist: -67; S1P3 antag: 3; TbHK1 inh: -7; Biofilm kill mix: -10; Dynein transport: -0.56; S1P4 agonist: 16*; S1P4 agonist cf: -3; S1P1 agonist: -4

Results for COc1ccccc1C(=O)Nc1nc2cc3c(cc2s1)OCO3 ?
S1P4 antagonist: 11; S1P3 antag: -4; TbHK1 inh: -28; Biofilm kill mix: 5; Dynein transport: 2.2; S1P4 agonist: 27*; S1P4 agonist cf: -1; S1P1 agonist: 8

How did O=C(COC(=O)C1=COCCO1)Nc1ccc(OC(F)F)cc1 do in these assays?
S1P4 antagonist: -21; S1P3 antag: 12; TbHK1 inh: 0; Biofilm kill mix: 9; Dynein transport: -0.9; S1P4 agonist: 0

How did Cc1c(/C=C/C(=O)c2ccc(Cl)s2)cnn1C do in these assays?
S1P4 antagonist: -19; TbHK1 inh: -39; Biofilm kill mix: 14; Dynein transport: -1.8; S1P4 agonist: 13*; S1P4 agonist cf: -1; S1P1 agonist: 4

How did Cc1ccccc1-n1c(SCC(=O)N/N=C/C=C/c2ccccc2[N+](=O)[O-])nc2ccccc2c1=O do in these assays?
S1P4 antagonist: -15; S1P3 antag: 15; TbHK1 inh: -11; Biofilm kill mix: 4; Dynein transport: 0.4; S1P4 agonist: 14*; S1P4 agonist cf: -3; S1P1 agonist: -12

How did O=C(O)c1ccc(N2C(=O)/C(=C/C=C/c3ccccc3)SC2=S)cc1 do in these assays?
S1P4 antagonist: 0; S1P3 antag: 1; TbHK1 inh: 5; Biofilm kill mix: 4; Dynein transport: -1.1; S1P4 agonist: 15*; S1P4 agonist cf: -2; S1P1 agonist: 0

How did Cc1ncc([N+](=O)[O-])n1CC(=O)NCCc1ccccc1 do in these assays?
S1P4 antagonist: 3; S1P3 antag: -15; TbHK1 inh: -8; Biofilm kill mix: 9; Dynein transport: -0.78; S1P4 agonist: 16*; S1P4 agonist cf: -1; S1P1 agonist: -1

Results for CN1CCN(Cc2c(O)ccc3cc(Br)ccc23)CC1 ?
S1P4 antagonist: -3; S1P3 antag: -10; TbHK1 inh: -3; Biofilm kill mix: 6; Dynein transport: 0.3; S1P4 agonist: 32*; S1P4 agonist cf: -3; S1P1 agonist: -5

Results for Cc1cccc(-n2c(=S)[nH]c3nc4c(cc3c2=O)COC(C)(C)C4)c1 ?
S1P4 antagonist: -9; S1P3 antag: -19; TbHK1 inh: -8; Biofilm kill mix: -12; Dynein transport: 1.3; S1P4 agonist: 3

Results for CNC(=O)c1cccnc1Nc1cccc(C(F)(F)F)c1 ?
S1P4 antagonist: -45; S1P3 antag: -3; TbHK1 inh: -4; Biofilm kill mix: 6; Dynein transport: -0.37; S1P4 agonist: 33*; S1P4 agonist cf: -1; S1P1 agonist: 6

What do the screens show for `Cn1cccc1-c1cc(C(=O)N/N=C/c2cccc(O)c2)[nH]n1`?
S1P4 antagonist: -10; S1P3 antag: 2; TbHK1 inh: -12; Biofilm kill mix: 17; Dynein transport: -0.21; S1P4 agonist: 0

What do the screens show for `O=C(c1cnc2ccc(Cl)cc2c1Cl)N1CCOCC1`?
S1P4 antagonist: -6; S1P3 antag: -4; TbHK1 inh: -12; Biofilm kill mix: 10; Dynein transport: -0.0011; S1P4 agonist: 26*; S1P4 agonist cf: -1; S1P1 agonist: 0

Results for CC(C)C(=O)NC(=S)Nc1ccccc1C(=O)NC1CCCCC1 ?
S1P4 antagonist: -9; S1P3 antag: 11; TbHK1 inh: -4; Biofilm kill mix: 16; Dynein transport: -0.69; S1P4 agonist: 58*; S1P4 agonist cf: -1; S1P1 agonist: 6
